Compounds with a hit are over-represented: about 2.4% of the library has one in this group of screens.
MC4R antag cAMP: MC4R antagonists of cAMP signaling, primary screen, cell-based, TR-FRET, antagonist arm of biased-ligand search; Melanocortin receptor 4 (Homo sapiens), P32245; MC4R-expressing cells, MTII-stimulated cAMP, LANCE TR-FRET; inhibition, % at 6.5 µM; hit rate 0.48% among 360,000; AID 540295, 2011;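 active = inhibition above its plate's cutoff, the mean of tested wells on that plate plus 3 SD, cut at about 29% in these data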;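 note: 0% = Melanotan II alone and 100% = Melanotan II plus saturating MCL0020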
Target sequence (P32245 whole entry, looked up): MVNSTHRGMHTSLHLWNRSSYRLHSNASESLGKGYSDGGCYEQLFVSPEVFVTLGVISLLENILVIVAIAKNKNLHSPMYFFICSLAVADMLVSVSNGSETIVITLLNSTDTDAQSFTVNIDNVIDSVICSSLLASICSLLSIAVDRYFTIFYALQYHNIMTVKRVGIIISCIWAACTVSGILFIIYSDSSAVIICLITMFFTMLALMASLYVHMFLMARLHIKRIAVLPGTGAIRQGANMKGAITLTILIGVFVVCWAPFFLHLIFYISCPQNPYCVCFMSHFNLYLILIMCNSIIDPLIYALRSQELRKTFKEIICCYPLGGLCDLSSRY
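Test system: U2OS cells stably expressing human melanocortin 4 receptor (MC4R); also added: Melanotan II challenge; compound: 6.5 µM single dose; timing: 30-min compound preincubation, 1-h Melanotan II challenge, 1-h detection, room temperature; signal: Eu-cAMP/anti-cAMP TR-FRET, emission 671 nm; repeats: one well per compound, no replicates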
TbMetRS inhib: T. brucei MetRS inhibitors, primary screen, biochemical, luminescence; purified T. brucei MetRS, ATP depletion, Kinase-Glo luminescence; inhibition, % at 11.9 µM; hit rate 0.4% among 360,000;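 active = inhibition above a per-plate cutoff of the control wells' mean inhibition plus 3 SD, cut at about 5.5% in these data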;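 note: 0% = DMSO wells median and 100% = median of wells with control inhibitor compound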
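Test system: purified T. brucei MetRS enzyme. Also added: ATP, methionine and E. coli bulk tRNA substrates. Compound: 11.9 µM single point. Schedule: 15 min enzyme-compound preincubation, 2 h reaction, 10 min detection, 25 °C. Signal: luciferase luminescence of residual ATP, Kinase-Glo. Evaluation: percent inhibition versus plate control medians. Controls: DMSO wells, low control.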
aDG glyco up: activators of alpha-DG glycosylation, primary screen, uHTS, Pro5-aDG cells, AlphaScreen | hit rate 0.22% among 360,000 | activation, % at 10 µM | AID 624168, 2012 | alpha-DG glycosylation AlphaScreen (IIH6); 0% Pro5, 100% B10-LARGE cell signal;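 active = activation of at least 8% versus controls, or a plate z-score of at least 8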;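 note: Pro5 are CHO cells carrying HIG-tagged alpha-DG that lacks glycosylation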
NTR1 agonist: agonists of human NTR1, primary screen, imaging, U2OS cells, beta-arrestin-GFP, high content; NTR1-U2OS beta-arrestin-GFP spot imaging, agonist mode; activation, % at 20 µM; hit rate 0.17% among 330,000; Neurotensin receptor type 1 (Homo sapiens), P30989;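 active = activation at or above 40% of the spot to cytoplasm intensity ratio, with at least 20 cells analyzed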;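 note: 0% = DMSO without peptide and 100% = 100 nM NTR1 peptide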
Target sequence (P30989 whole entry, looked up): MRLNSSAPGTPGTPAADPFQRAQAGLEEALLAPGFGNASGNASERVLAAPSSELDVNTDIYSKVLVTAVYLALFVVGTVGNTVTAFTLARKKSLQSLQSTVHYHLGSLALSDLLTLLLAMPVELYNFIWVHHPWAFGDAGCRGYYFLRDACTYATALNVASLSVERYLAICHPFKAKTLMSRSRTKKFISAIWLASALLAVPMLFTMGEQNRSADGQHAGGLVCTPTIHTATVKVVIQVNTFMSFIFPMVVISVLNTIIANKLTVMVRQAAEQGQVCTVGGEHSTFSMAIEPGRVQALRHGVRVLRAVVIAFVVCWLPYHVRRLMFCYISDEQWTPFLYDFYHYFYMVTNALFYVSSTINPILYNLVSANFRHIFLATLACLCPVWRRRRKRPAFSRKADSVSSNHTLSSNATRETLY
MC4R barr agon: MC4R agonists recruiting beta-arrestin, primary screen, cell-based, luminescence, agonist arm of biased-ligand search; AID 540308, 2011; hit rate 0.98% among 360,000; activation, % at 8.9 µM; U2OS MC4R beta-arrestin complementation; percent of melanotan II response, DMSO zero;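 active = activation above a per-plate cutoff, the mean activation of sample wells on that plate plus 3 SD, cut at about 8% in these data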
TAG inh: inhibitors of triacylglycerol accumulation, primary screen, cell-based, uHTS, fluorescence, H9c2. H9c2 cells, Nile Red lipid (TAG) fluorescence; cells loaded with 200 µM oleic acid. inhibition, % at 12.5 µM. hit rate 0.66% among 230,000;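 active = pattern-corrected inhibition of lipid staining of at least 50% with the nuclear-stain viability signal not falling by more than 50%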;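 note: 0% = DMSO wells and 100% = triacsin C control wells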
cAMP nonselect: nonselective cAMP signaling inhibitors, parental cells, counter-screen for MC4R biased antagonist project, cell-based, TR-FRET, U2OS, forskolin, triplicate. shares compounds with MC4R antag cAMP. inhibition, % at 6.5 µM. hit rate 26% among 1,600. LANCE TR-FRET;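 active = mean inhibition over triplicates above the low-control well mean plus 3 SD, set per campaign, cut at about 13% in these data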;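 note: signal is single emission at 671 nm which falls as cellular cAMP rises; 0% = forskolin-stimulated wells and 100% = buffer without forskolin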
MC4R cAMP antag: MC4R cAMP antagonists, retest, confirmation, cell-based, TR-FRET; inhibition, % at 6.5 µM; MC4R-expressing cells, MTII-stimulated cAMP; AID 602195, 2012; shares compounds with MC4R antag cAMP; hit rate 27% among 1,600; in the data active = inhibition above about 29%;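 note: 0% = agonist stimulated wells alone and 100% = agonist stimulated wells plus saturating reference antagonist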
The depositor's hits bear a star; / = not tested or not shown.

SMILES	MC4R antag cAMP	TbMetRS inhib	aDG glyco up	NTR1 agonist	MC4R barr agon	TAG inh	cAMP nonselect	MC4R cAMP antag
Cc1ccc(NC(=O)CN(C)C(=O)Cn2ncc(Cl)c(Cl)c2=O)cc1	29.8*	0.2	-0.3	/	-0.7	/	25.6*	24.4
O=C(Nc1ccccc1Cl)c1c(F)c(F)c(F)c(F)c1F	37.3*	-0.9	1.9	3.8	2.4	3.6	49.2*	77.0*
CC1(NC(=S)Nc2ccc(NC(=S)NC3(C)CCS(=O)(=O)C3)cc2)CCS(=O)(=O)C1 (centres undefined)	1.7	4.2	0.0	1.4	-1.9	18.4	/	/
Cc1cc(NC(=O)CSc2nc3c(c(-c4cccnc4)c2C#N)CCC3)no1	46.9*	-1.0	-0.4	1.9	2.5	/	18.8*	57.0*
COc1ccc(Br)cc1/C=C/C(=O)NC(=S)Nc1ccc(Cl)c(C(=O)O)c1	29.6*	0.4	0.1	1.6	-3.3	5.7	1.2	-0.2
CC(C)(C)NC(=O)C(c1ccc(C(F)(F)F)cc1)n1c(=O)c(-c2ccco2)nc2ccccc21 (centres undefined)	/	0.1	-0.1	/	/	/	/	/
Cc1ccc(-c2csc3ncnc(SCC(N)=O)c23)cc1	-1.5	-0.4	0.0	-0.3	-2.5	3.1	/	/
CC(=O)CSc1nc(-c2cccs2)c(C#N)c(=O)[nH]1	46.1*	-0.3	0.1	-0.2	0.9	-3.4	35.8*	59.7*
CC(=O)Nc1ccc(OCC(O)Cn2c(CO)nc3ccccc32)cc1 (centres undefined)	31.5*	0.2	-0.1	1.1	-0.3	-9.0	-0.4	8.3
CC(C)(C)OC(=O)NCCCCCNC(=O)c1nc[nH]c1C(=O)NCC(=O)OCc1ccccc1	45.7*	-0.4	-0.5	12.0	-0.7	/	3.4	1.4
CC(C)CN(C(=O)COC(=O)c1nc(Cl)ccc1Cl)C1CCS(=O)(=O)C1 (centres undefined)	35.6*	-0.2	-0.1	1.9	2.1	-8.5	0.0	-7.0
CC(=O)c1ccc(OC2(C)CCN(CCOc3ccc(C)cc3)C2)cc1 (centres undefined)	-9.1	-0.7	-0.2	/	0.5	44.5	/	/
Cc1cc(N2CCN(C)CC2)nc2ccc(NC(=S)N3CCN(c4cccc(Cl)c4)CC3)cc12	15.3	0.0	1.3	0.4	-1.0	46.0	/	/
COC(=O)c1ccc(C2c3[nH]c4ccccc4c3C[C@H]3C(=O)N(C4CCN(Cc5ccccc5)CC4)CC(=O)N23)cc1 (some centres undefined)	36.9*	-0.1	1.9	3.2	-0.9	/	5.8	22.4
COc1ccc(OC)c(NC(=O)Nc2nc(CN(C)C)cs2)c1	1.5	0.7	0.1	/	-1.2	2.0	/	/
CCN(CC)c1ccc(C(=C2C=CC(=[N+](CC)CC)C=C2)c2ccccc2)cc1	64.4*	-0.2	-0.7	/	-3.4	140.7	34.1*	67.2*
COc1cccc(CN2CCC2(C)C(=O)Nc2cnc3ccccc3c2)c1F (centres undefined)	16.4	0.4	-0.2	/	-1.1	12.4	/	/
CSc1ccccc1-c1n[nH]c(=S)o1	89.8*	-0.1	-0.3	-0.9	-2.1	-1.1	49.7*	94.0*
O=C(NCC(F)(F)F)C1C(=O)Nc2ccccc2C(=O)N1C1CCCC1 (centres undefined)	/	-0.4	0.0	/	/	/	/	/
CC1(c2nnnn2-c2ccc3c(c2)OCCO3)CCC(=O)N1CCc1ccccc1F (centres undefined)	/	-1.2	-0.2	/	/	/	/	/
CC(C)(C)OC(=O)NCCCC[C@H](NC(=O)c1nc[nH]c1C(=O)NCC(=O)OCc1ccccc1)C(=O)OC(C)(C)C	5.8	-0.6	0.1	16.1	-0.8	4.6	/	/
O=C1NC[C@@H](Cc2cccc3ccccc23)N(CCc2cccc(F)c2)C1=O	/	-0.8	0.0	/	/	/	/	/
C=CCn1c(SCC(=O)Nc2ccccc2OC)nnc1-c1ccco1	/	/	/	-0.6	/	/	/	/
C=C(C)COc1ccc(-c2ncncc2-c2ccc(Br)cc2)c(O)c1	-2.6	-1.3	-0.2	11.3	-1.2	/	/	/
Cc1ccc(-c2nn(-c3ccccc3)cc2C=C2C(=O)CC(C)(C)CC2=O)cc1	31.4*	0.0	0.7	46.0*	1.9	/	18.1*	23.2
SMILES	MC4R antag cAMP	TbMetRS inhib	aDG glyco up	NTR1 agonist	MC4R barr agon	TAG inh	cAMP nonselect	MC4R cAMP antag
CS(=O)(=O)c1nc(-c2ccc(Br)cc2)cc(-c2ccccc2)c1C#N	43.1*	-0.9	-0.7	14.6	4.2	79.1*	24.6*	65.0*
CC(=O)NS(=O)(=O)c1ccc(N=c2ssc3c2-c2cc(C)c(C)cc2NC3(C)C)cc1	30.8*	1.5	-0.6	7.7	-1.9	/	2.7	16.0
CN(C)CCCNC(=O)c1ccc(-c2cc3nc(NCc4cccnc4)n(C)c(=O)c3s2)cc1	-15.5	-0.2	-0.1	/	-0.6	7.7	/	/
CCOP(=O)(OCC)C(NC(=O)Nc1cccc(Cl)c1)c1ccccc1 (centres undefined)	29.7*	-0.3	0.0	-2.2	1.4	/	-1.2	15.6
COC(=O)c1cccc(N2C(=O)C[C@](Sc3ccc(C)cc3)(C(=O)OC)[C@H]2c2ccccc2)c1	/	-0.8	-0.3	/	/	/	/	/
Cc1ccc(C(=O)COC(=O)c2cc(=O)[nH]c3ccccc23)cc1	-8.3	-0.5	0.1	1.0	-1.9	-1.4	/	/
Cc1ccccc1Cn1c(=N)n(CC(O)c2ccco2)c2ccccc21 (centres undefined)	-2.0	-0.3	-0.3	-1.6	-1.9	-17.7	/	/
Cc1c(C(=O)NCc2ccc(F)cc2)oc2ccc(S(=O)(=O)N3CCOCC3)cc12	32.0*	-0.2	-0.1	-0.9	1.8	/	-0.9	-1.4
O=C(NCc1ccccc1)C1c2ccccc2OCC(=O)N1CCc1c[nH]c2ccccc12 (centres undefined)	/	0.5	-0.1	/	/	/	/	/
O=C(Nc1ccccc1)OC1CCC2CC1CCC2OC(=O)Nc1ccccc1 (centres undefined)	32.2*	-0.7	0.4	6.5	1.1	/	2.2	32.5*

Assay outcomes deposited in PubChem by several laboratories.
